Assay results of several laboratories.
Each line is one published result; the experiments were not run side by side.
Target: BDNF/NT-3 growth factors receptor (NTRK2, Homo sapiens, UniProt Q16620)

| SMILES | test | setting | quantity | value |
| --- | --- | --- | --- | --- |
| O=C1CCc2cc(Nc3cc(OC4CCOCC4)c([N+](=O)[O-])cc3Cl)ccc2N1 | cell-free assay, competition with immobilised ligand | 1 µM | remaining binding | 100% |
| Cc1ccc(C(=O)NCc2ccsc2)cc1C#Cc1cn(C(C)C)c2ncnc(N)c12 | enzyme activity, inhibitor | 1 µM | activity vs control | 58% |
| O=C(Nc1cccc(C(=O)Nc2ccc3[nH]ncc3c2)c1)Nc1cccc(C(F)(F)F)c1 | enzyme activity, inhibitor, FRET | 1 µM | inhibition | 24.5% |
| Cc1nccc(COC(=O)N2C[C@@H]3[C@@H](CNC(=O)c4ccc5[nH]nnc5c4)[C@@H]3C2)n1 | cell-free assay, competition with immobilised ligand | 1 µM | remaining binding | 100% |
| O=C(Cc1ccc(C(F)(F)F)cc1)Nc1cccc(C(=O)Nc2ccc3[nH]ncc3c2)c1 | enzyme activity, inhibitor, FRET | 1 µM | inhibition | 16.8% |
| Cc1cc(-n2nc(Cc3cc(F)cc(C(F)(F)F)c3)nc2C)ccc1C(N)=O | cell-free assay, competition with immobilised ligand | 1 µM | remaining binding | 98% |
| O=C(Nc1ccc2[nH]ncc2c1)c1cccc(NC(=S)Nc2cc(C(F)(F)F)cc(C(F)(F)F)c2)c1 | enzyme activity, inhibitor, FRET | 1 µM | inhibition | 11.2% |
| Cc1cnc(NC2CCOCC2)nc1-n1cnc(C(=O)NC(CN)c2cc(F)cc(Cl)c2)c1 (stereo not shown) | enzyme activity, inhibitor, radiometric | 1 µM | remaining activity | 110% |
| CN1CCN(CC(=O)Nc2cccc(C(=O)Nc3ccc4[nH]ncc4c3)c2)CC1 | enzyme activity, inhibitor, FRET | 1 µM | inhibition | 13.3% |
| CCN(CC)CCNC(=O)c1c(C)[nH]c(/C=C2\C(=O)Nc3ccc(F)cc32)c1C | cell-free assay | 10 µM | inhibition | 100% |
| Cc1sc(C(=O)NC2COC2)cc1-n1cc(NC(=O)Nc2c(F)cccc2Cl)cn1 | enzyme activity, inhibitor | 10 µM | remaining activity | 92.4% |
| Oc1cccc(-c2nc(N3CCOCC3)c3oc4ncccc4c3n2)c1 | cell-free assay | 0.5 µM | remaining signal | 90.2% |
| CCCOc1ccc([C@@H]2[C@@H](C(=O)O)[C@H](c3ccc4c(c3)OCO4)CN2CC(=O)Nc2c(CC)cccc2CC)cc1 | cell-free assay, competition with immobilised ligand | 1 µM | remaining binding | 100% |
| Cc1ccc(Nc2nccc(N(C)c3ccc4c(C)n(C)nc4c3)n2)cc1S(N)(=O)=O | cell-free assay | 0.5 µM | remaining signal | 91.5% |
| O=C(Nc1ccc2[nH]ncc2c1)c1cccc(NC(=S)Nc2ccc(C(F)(F)F)cc2)c1 | enzyme activity, inhibitor, FRET | 1 µM | inhibition | 19.6% |
| CCC(=O)N[C@@H]1CC[C@H](C(=O)N(C)c2ccc(-c3nc4ccccc4o3)cc2)C1 | cell-free assay, competition with immobilised ligand | 1 µM | remaining binding | 100% |
| O=C(Nc1ccc(I)cc1)Nc1cccc(C(=O)Nc2ccc3[nH]ncc3c2)c1 | enzyme activity, inhibitor, FRET | 1 µM | inhibition | 15.9% |
| CC(C)(C)c1nc2c(s1)c1nc(N)ncc1c1ccc(NS(=O)(=O)c3c(F)cccc3F)c(F)c12 | enzyme activity, inhibitor, radiometric | 1 µM | remaining activity | 65% |
| C[C@@H]1CN(c2cc(-c3n[nH]c4ccc(OC5(C)CC5)cc34)ncn2)C[C@H](C)O1 | cell-free assay, competition with immobilised ligand | 0.1 µM | remaining binding | 67% |
| N#CCCc1ccc2c(c1)-c1[nH]c3ccc([N+](=O)[O-])cc3c1CC(=O)N2 | cell-free assay | 0.5 µM | remaining signal | 86.4% |
| O=C(Nc1ccc2[nH]ncc2c1)c1cccc(NC(=S)Nc2ccc(F)cc2F)c1 | enzyme activity, inhibitor, FRET | 1 µM | inhibition | 9.64% |
| Nc1ncnc2occ(-c3ccc(NC(=O)Nc4cc(C(F)(F)F)ccc4F)cc3)c12 | cell-free assay | 20 µM | remaining signal | 1.4% |
| CN(c1ccnc(CNc2nc(Nc3ccc4c(c3)CC(=O)N4)ncc2C(F)(F)F)n1)S(C)(=O)=O | cell-free assay, competition with immobilised ligand | 1 µM | remaining binding | 21% |
| CC(C)(O)[C@H]1CC[C@H](Nc2ccc3ncc(-c4cccc(C(F)(F)F)c4)n3n2)CC1 | enzyme activity, inhibitor | 1 µM | remaining activity | 7.07% |
| O=C(Nc1cccc(C(=O)Nc2ccc3[nH]ncc3c2)c1)Nc1ccccc1C(F)(F)F | enzyme activity, inhibitor, FRET | 1 µM | inhibition | 25.7% |
| Cc1ccc(NC(=O)c2ccc(C)c(C(F)(F)F)c2)cc1C#Cc1nn(C2CCC(O)CC2)c2ncnc(N)c12 (stereo not shown) | cell-free assay | 10 µM | remaining signal | 4% |
| CCCOc1ccc(OC)c(F)c1C(=O)c1ccc(C(=O)N[C@@H]2CNC[C@H]2NC(=O)c2ccc3[nH]ncc3c2)cc1 | enzyme activity, inhibitor | 10 µM | remaining activity | 71% |
| Nc1cnc(N2CCc3cc(S(=O)(=O)Nc4c(F)cc(Cl)cc4F)cc(N4CCCC4=O)c32)nc1 | cell-free assay, competition with immobilised ligand | 1 µM | remaining binding | 100% |
